Screening data from PubChem.
Sampled rows, rich in hits. Any-hit rate of the full collection: about 4.7%.
ADAM17 inh – inhibitors of human ADAM17; 370,000 compounds, 0.83% hits; inhibition, % at 6.95 µM; P78536; recombinant ADAM17, EDANS/DABCYL FRET peptide cleavage;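 active = inhibition above the mean of compounds lying between control limits plus 3 SD, set per campaign, cut at about 8.5% in these data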;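 also: 0% = DMSO-only wells as the low control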
MPTP block – inhibitors of mitochondrial permeability transition pore; isolated mouse mitochondria, Ca2+ swelling absorbance, 30 min; inhibition, % at 10 µM; 360,000 compounds, 1.4% hits; AID 602449;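 active = inhibition of 50% or more, scaled per plate between neutral and stimulator controls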;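 also: 0% = DMSO wells given calcium and 100% = 1 mM EGTA wells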
GRIN3A LBD mod – modulates the human NR3A ligand-binding domain; AID 1259313; 340,000 compounds, 2.5% hits; Tm shift relative to glycine control, % at 25 µM; NR3A LBD differential scanning fluorimetry, Tm shift; 0% = protein alone, 100% = glycine-bound protein;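 active = melting temperature shift of at least 10% of the positive control shift, at one fixed dose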
SKN-1 inh – C. elegans SKN-1 inhibition. C. elegans VP596 Pgst-4::GFP/RFP ratio, acrylamide-induced, 24 h. inhibition, % at 21.8 µM. 360,000 compounds, 0.49% hits. AID 624304;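 active = interference check ratio from 0.5 to 1.5 plus GFP to RFP signal ratio inhibition reaching or exceeding a fixed threshold, cut at about 30% in these data, passing the limit was not always enough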
MT1-MMP act inh – blocks activation of human MT1-MMP; P50281; HT1080 RFP-PRO-GFP cells, GFP/RFP ratio fluorescence, overnight; percent of plate control window, DMSO zero; GFP/RFP ratio change, % at 20 µM; 360,000 compounds, 0.061% hits; AID 651647;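 active = GFP/RFP ratio change of at least 30% with cell ATP level not reduced by more than half and red fluorescence within 50% of control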
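Read-out: GFP/RFP fluorescence ratio; Test system: RFP-PRO-GFP reporter HT1080 cells; Compound dosing: single-point 20 µM compound, 1% DMSO; Times: overnight compound exposure at 37 °C.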
ADAM10 inh – inhibits human ADAM10 | O14672 | recombinant ADAM10, EDANS/DABCYL FRET peptide cleavage, 3 h | inhibition, % at 7 µM | 370,000 compounds, 0.62% hits;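 active = inhibition above a per-campaign cutoff equal to the mean of compounds falling between control-based bounds plus 3 SD, cut at about 20% in these data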;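 also: 0% = DMSO wells while the 100% control is not disclosed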
Target sequence (O14672 214-748 limits assumed): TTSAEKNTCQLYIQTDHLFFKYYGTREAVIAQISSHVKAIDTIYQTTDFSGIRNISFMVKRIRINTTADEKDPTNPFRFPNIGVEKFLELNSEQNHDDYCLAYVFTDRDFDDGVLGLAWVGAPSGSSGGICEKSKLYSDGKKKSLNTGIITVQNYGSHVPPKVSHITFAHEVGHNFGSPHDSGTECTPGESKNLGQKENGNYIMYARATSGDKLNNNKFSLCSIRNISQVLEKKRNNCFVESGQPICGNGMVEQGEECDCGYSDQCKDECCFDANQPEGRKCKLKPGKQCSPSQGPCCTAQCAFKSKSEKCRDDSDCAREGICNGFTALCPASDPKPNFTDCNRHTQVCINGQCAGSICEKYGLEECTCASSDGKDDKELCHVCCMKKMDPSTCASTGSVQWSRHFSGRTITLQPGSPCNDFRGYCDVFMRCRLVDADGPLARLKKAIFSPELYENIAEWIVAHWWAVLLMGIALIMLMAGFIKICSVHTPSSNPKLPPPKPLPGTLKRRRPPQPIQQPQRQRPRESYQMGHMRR
MPTP counter – Rhodamine 123 counter-screen of mitochondrial pore hits. shares compounds with MPTP block. isolated mitochondria, membrane potential, Rhodamine 123 fluorescence. inhibition, % at 10 µM. 5,000 compounds, 78% hits; in the data active = inhibition above about 22%;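 also: 0% = DMSO vehicle and 100% = positive control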
MPTP abs DR – MPTP inhibition, dose response swelling confirmation; shares compounds with MPTP block; isolated mitochondria swelling, absorbance; IC50, µM; 780 compounds, 58% hits; in the data active = IC50 below about 20 µM
MPTP counter DR – counter-screen for mitochondrial permeability transition pore inhibitors, dose response; AID 651564; isolated mitochondria counterscreen, fluorescence read-out; IC50, µM; shares compounds with MPTP block; 780 compounds, 49% hits; in the data active = IC50 below about 80 µM
* = called active by the depositor; i = inactive; · = no result shown.

SMILES | ADAM17 inh | MPTP block | GRIN3A LBD mod | SKN-1 inh | MT1-MMP act inh | ADAM10 inh | MPTP counter | others
CC(C)n1c(SCC(=O)Nc2nncs2)nnc1C1CC1 | 1.3 | -0.2 | -0.3 | -14.7 | -0.6 | -11.8 | ·
O=C(O)c1cccc(NC(=S)N/N=C/c2cccnc2)c1 | -1.8 | -0.5 | -2.4 | -6.1 | 6.2 | -11.0 | ·
Cc1ccc(N2CCN(C3C(=O)Nc4ccccc4-n4nnnc43)CC2)cc1 (configuration not stated) | -3.0 | -0.7 | · | -12.7 | -3.6 | -9.8 | ·
O=C(NCCc1cccc(Cl)c1)c1ccc(Cl)c([N+](=O)[O-])c1 | 0.5 | 81.4* | -6.7 | 6.5 | -4.9 | 17.8 | 93.5*
S=C(Nc1ccc(Cl)cc1Cl)NC1CCCCC1 | -2.5 | 85.6* | -4.2 | 4.7 | 2.6 | -5.5 | 108.8*
Fc1ccc(CCNC(=S)Nc2ccc(F)cc2)cc1 | -4.0 | 50.2* | 19.5* | 6.2 | 3.2 | -2.5 | 93.0*
CCSc1nnc(NC(=O)NC(CC)(C(F)(F)F)C(F)(F)F)s1 | -3.5 | 88.2* | -0.4 | 20.9 | -10.3 | 4.0 | 102.0*
Cc1cccc(C)c1NS(=O)(=O)c1ccc(NC(=O)c2ccc(Cl)c([N+](=O)[O-])c2)cc1 | 0.3 | 74.5* | 18.9* | -5.2 | -0.5 | -4.3 | 80.7*
CCN(CC)c1ccc(C=C2C(=O)OC(C)(C(C)(C)C)OC2=O)cc1 (configuration not stated) | -2.2 | 2.7 | 2.4 | 31.4 | -0.2 | -4.0 | ·
CC(C)CCNC(=O)C1c2ccccc2Oc2ccccc21 | 2.4 | 0.7 | -1.5 | -3.1 | 0.8 | 2.9 | ·
CCOC(=O)c1sc(NC(=O)c2ccc(S(=O)(=O)N3CCCCC3)cc2)nc1-c1ccccc1 | -3.1 | 50.0* | 12.6* | 4.1 | -21.5 | -7.3 | 31.9*
O=C(Nc1cc2c3c(c1)CC(=O)N3CCC2)c1ccco1 | -3.4 | -0.8 | 0.5 | 0.3 | 2.7 | -1.3 | ·
Nc1nc(-c2ccc([N+](=O)[O-])cc2)c(C(=O)Nc2ccc(Cl)cc2)s1 | 0.9 | 3.3 | 4.2 | 5.7 | 5.9 | -1.9 | ·
Cc1cc(C(=O)NC2CCCc3c2cnn3-c2cccc(C)c2C)n(C)n1 (configuration not stated) | -0.7 | 90.4* | 0.6 | 7.0 | 6.3 | -1.0 | 107.9*
CC(=O)c1ccc(NC(=O)CN(c2c(C)cccc2C)S(C)(=O)=O)cc1 | 0.9 | 3.9 | 2.0 | 1.2 | -6.6 | 8.2 | ·
Cn1cccc1C1C=C(c2ccc(C(C)(C)C)cc2)Nc2ncnn21 (configuration not stated) | -19.1 | 81.5* | 8.5 | -1.0 | -7.1 | -69.6 | 69.1*
CC1(C)Oc2cc(N)c([N+](=O)[O-])cc2O1 | 3.1 | 0.1 | -0.2 | 5.7 | 11.4 | 5.7 | ·
O=C1C(=O)c2ccc(-c3ccccc3)cc2-c2ccccc21 | -2.0 | 13.4 | -1.3 | -16.2 | -37.0 | -2.3 | ·
O=[N+]([O-])c1ccc(NC(=S)NCCc2ccc(Cl)cc2)cc1 | 5.5 | 88.3* | 31.1* | 4.9 | -23.6 | 18.1 | 84.8*
O=C(O)c1ccn[nH]1 | · | -1.0 | -1.1 | -2.1 | 4.0 | · | ·
O=[N+]([O-])c1ccc(NNC(=S)Nc2ccccc2)cc1 | · | 37.3 | -1.2 | 22.2 | 10.1 | · | ·
COc1ccc(CCNC(=O)COC(=O)c2ccc([N+](=O)[O-])o2)cc1 | 0.5 | -2.2 | -0.1 | -2.6 | -2.3 | -5.8 | ·
Cc1ccc(NC(=O)CC(O)(C(F)(F)F)C(F)(F)F)cc1 | 0.6 | 63.8* | -0.7 | -14.5 | -0.8 | 8.8 | 81.5*
CC(C)COC(=O)NCC12C=CC(O1)C1C(=O)N(c3ccc(Cl)cc3)C(=O)C12 (configuration not stated) | -0.6 | 84.9* | 3.5 | 6.0 | 7.4 | 11.7 | 8.7
CCOC(=O)c1c(NC(=O)CN2CCC(C)CC2)sc(C)c1C | -2.4 | 18.2 | 0.3 | -7.4 | -6.8 | -1.6 | ·
SMILES | ADAM17 inh | MPTP block | GRIN3A LBD mod | SKN-1 inh | MT1-MMP act inh | ADAM10 inh | MPTP counter | others
CC1(C(=O)NCc2cccc(Cl)c2)Cc2c(-c3ccc(C(N)=O)cc3)ccnc2O1 (configuration not stated) | -0.6 | -0.1 | · | 7.4 | -2.4 | -8.4 | ·
CCc1ccc2c(c1)cc(CN(C(=S)Nc1ccc(Cl)cc1)C1CC1)c1nnnn12 | -0.7 | 146.4* | 0.8 | 13.5 | 4.8 | 1.0 | 9.9 | MPTP abs DR=>100;MPTP counter DR=>80
CNc1cc(C)c(C#N)c2nc3ccccc3n12 | i | 0.7 | -1.0 | 1.4 | 3.2 | i | ·
Cc1ccc(SCc2c(C(=O)N/N=C/c3ccco3)nnn2-c2nonc2N)cc1 | 1.4 | 0.4 | · | 1.7 | -2.2 | -1.4 | ·
O=C(C[n+]1cnn(CC(=O)c2ccc(Cl)cc2Cl)c1)c1ccc([N+](=O)[O-])cc1 | -0.6 | 58.5* | -5.0 | -4.7 | -0.9 | 4.7 | -15.4 | MPTP abs DR=7.06*;MPTP counter DR=>80
C[C@H](NC(=O)c1[nH]cnc1C(=O)Nc1ccc(CNC(=O)OC(C)(C)C)cc1)C(=O)OCc1ccccc1 | 0.7 | 0.5 | -6.2 | 2.3 | 5.4 | 2.8 | ·
Cc1ccc(S(=O)(=O)N(CC(=O)NCC2CCCO2)Cc2cccc(C)c2)cc1 (configuration not stated) | 0.9 | -2.7 | -1.9 | 2.4 | -2.2 | 8.9 | ·
NCCCC[C@H]1CN=C(N)N1CCCCC1CCCCC1 | 6.8 | 74.0* | -0.6 | -5.6 | -0.6 | 5.5 | -8.9 | MPTP abs DR=i;MPTP counter DR=>80
COc1ccc(NC(=O)Cn2c(C)cc(=O)c3ccccc32)cc1 | -3.3 | 60.7* | 0.1 | -0.5 | -3.0 | 5.4 | 41.2*
Cc1nc2ccccn2c1-c1ccnn1S(=O)(=O)c1ccc(F)cc1 | -8.0 | 78.6* | 0.4 | 1.9 | -4.1 | -19.0 | 48.3*
